Laboratory results from ChEMBL document CHEMBL1148383, “Semisynthetic macrolide antibacterials derived from tylosin. Synthesis and structure-activity relationships of novel desmycosin analogues” (J Med Chem, 2004).
Converted amounts (≈) assume the structure as drawn.

Legend:
Assay type in all cases: functional
Streptococcus pyogenes [1] = assay: Antibacterial activity against Streptococcus pyogenes PSCB-0545
How it was run: (§1)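 MICs were determined by broth microdilution following NCCLS guidelines. The test panel includes erythromycin-susceptible strains and erythromycin-resistant strains with constitutive or inducible MLSB phenotypes or with efflux resistance.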

Staphylococcus aureus [2] = assay: Antibacterial activity against Staphylococcus aureus PSCB-0331; how it was run: as §1
Haemophilus influenzae = assay: Antibacterial activity against Haemophilus influenzae ATCC 49247; how it was run: as §1
Streptococcus pyogenes [3] = assay: Antibacterial activity against Streptococcus pyogenes PSCB-0543; how it was run: as §1
Staphylococcus aureus [4] = assay: Antibacterial activity against Staphylococcus aureus PSCB-0538; how it was run: as §1
Enterococcus faecalis = assay: Antibacterial activity against Enterococcus faecalis ATCC 29212; how it was run: as §1
Streptococcus pneumoniae = assay: Antibacterial activity against Streptococcus pneumoniae PSCB-0541; how it was run: as §1
Escherichia coli = assay: Antibacterial activity against Escherichia coli ATCC […]; how it was run: as §1
Staphylococcus aureus [5] = assay: Antibacterial activity against Staphylococcus aureus PSCB-0330; how it was run: as §1
Staphylococcus aureus [6] = assay: Antibacterial activity against Staphylococcus aureus ATCC 13709; how it was run: as §1

SMILES | MIC (Streptococcus pyogenes [1]) [µg/mL] | MIC (Staphylococcus aureus [2]) [µg/mL] | MIC (Haemophilus influenzae) [µg/mL] | MIC (Streptococcus pyogenes [3]) [µg/mL] | MIC (Staphylococcus aureus [4]) [µg/mL] | MIC (Enterococcus faecalis) [µg/mL] | MIC (Streptococcus pneumoniae) [µg/mL] | MIC (Escherichia coli) [µg/mL] | MIC (Staphylococcus aureus [5]) [µg/mL] | MIC (Staphylococcus aureus [6]) [µg/mL]
CCOC(=O)/C=C/C[C@H]1C[C@@H](C)C(=O)/C=C/C(C)=C/[C@H](COC2OC(C)C(O)C(OC)C2OC)[C@@H](CC)OC(=O)C[C@@H](O)[C@H](C)[C@H]1OC1OC(C)C(O)C(N(C)C)C1O (some centres undefined) | 1 (≈ 1.19 µM) | 0.25 (≈ 0.297 µM) | 4 (≈ 4.75 µM) | 0.5 (≈ 0.594 µM) | 0.25 (≈ 0.297 µM) | 1 (≈ 1.19 µM) | 2 (≈ 2.38 µM) | > 128 | > 128 | 0.5 (≈ 0.594 µM)
CC[C@H]1OC(=O)C[C@@H](O)[C@H](C)[C@@H](OC2OC(C)C(O)C(N(C)C)C2O)[C@@H](C/C=C/C(=O)OC)C[C@@H](C)C(=O)/C=C/C(C)=C/[C@@H]1COC1OC(C)C(O)C(OC)C1OC (some centres undefined) | 0.5 (≈ 0.604 µM) | 0.5 (≈ 0.604 µM) | 16 (≈ 19.3 µM) | 0.5 (≈ 0.604 µM) | 0.5 (≈ 0.604 µM) | 0.5 (≈ 0.604 µM) | 2 (≈ 2.42 µM) | > 128 | > 128 | 0.5 (≈ 0.604 µM)
CC[C@H]1OC(=O)C[C@@H](OC(C)=O)[C@H](C)[C@@H](OC2OC(C)C(O)C(N(C)C)C2O)[C@@H](CC=O)C[C@@H](C)C(=O)/C=C/C(C)=C/[C@@H]1COC1OC(C)C(O)C(OC)C1OC (some centres undefined) | 2 (≈ 2.46 µM) | 2 (≈ 2.46 µM) | 32 (≈ 39.3 µM) | 2 (≈ 2.46 µM) | 8 (≈ 9.83 µM) | 8 (≈ 9.83 µM) | 2 (≈ 2.46 µM) | > 128 | > 128 | 1 (≈ 1.23 µM)
CC[C@H]1OC(=O)CC2(O)C(C=O)[C@@H](C[C@@H](C)C(=O)/C=C/C(C)=C/[C@@H]1CO[C@@H]1O[C@@H](C)[C@@H](O)[C@@H](OC)[C@@H]1OC)[C@H](O[C@@H]1O[C@@H](C)[C@@H](O)[C@@H](N(C)C)[C@H]1O)[C@H]2C (some centres undefined) | 32 (≈ 41.6 µM) | 64 (≈ 83.1 µM) | 64 (≈ 83.1 µM) | 64 (≈ 83.1 µM) | 32 (≈ 41.6 µM) | 16 (≈ 20.8 µM) | 32 (≈ 41.6 µM) | > 128 | > 128 | 32 (≈ 41.6 µM)
CCOC(=O)/C=C/C[C@H]1C[C@@H](C)C(=O)/C=C/C(C)=C/[C@H](COC2OC(C)C(O)C(OC)C2OC)[C@@H](CC)OC(=O)C[C@@H](NN(C(=O)OCC)C(=O)OCC)[C@H](C)[C@H]1OC1OC(C)C(O)C(N(C)C)C1O (some centres undefined) | 16 (≈ 16 µM) | 32 (≈ 32 µM) | 128 (≈ 128 µM) | 32 (≈ 32 µM) | 64 (≈ 64 µM) | 64 (≈ 64 µM) | 32 (≈ 32 µM) | 128 (≈ 128 µM) | 128 (≈ 128 µM) | 4 (≈ 4 µM)
CC[C@H]1OC(=O)CC(=O)[C@H](C)[C@@H](O[C@@H]2O[C@@H](C)[C@@H](O)[C@@H](N(C)C)[C@H]2O)[C@H]2C[C@@H](O)[C@](C)(C2)C(=O)/C=C/C(C)=C/[C@@H]1CO[C@@H]1O[C@@H](C)[C@@H](O)[C@@H](OC)[C@@H]1OC | 16 (≈ 20.8 µM) | 32 (≈ 41.6 µM) | 128 (≈ 166 µM) | 64 (≈ 83.1 µM) | 4 (≈ 5.2 µM) | 4 (≈ 5.2 µM) | 8 (≈ 10.4 µM) | > 128 | > 128 | 8 (≈ 10.4 µM)
CC[C@H]1OC(=O)CC(=O)[C@H](C)[C@@H](O[C@@H]2O[C@@H](C)[C@@H](O)[C@@H](N(C)C)[C@H]2O)[C@H]2C[C@H](O)[C@@](C)(C2)C(=O)/C=C/C(C)=C/[C@@H]1CO[C@@H]1O[C@@H](C)[C@@H](O)[C@@H](OC)[C@@H]1OC | 16 (≈ 20.8 µM) | 32 (≈ 41.6 µM) | 128 (≈ 166 µM) | 64 (≈ 83.1 µM) | 8 (≈ 10.4 µM) | 8 (≈ 10.4 µM) | 4 (≈ 5.2 µM) | > 128 | > 128 | 8 (≈ 10.4 µM)
CC[C@H]1OC(=O)C[C@@H](O)[C@H](C)[C@@H](O[C@@H]2O[C@H](C)[C@@H](O)[C@@H](N(C)C)[C@H]2O)[C@@H](CC=O)C[C@@H](C)C(=O)/C=C/C(C)=C/[C@@H]1CO[C@@H]1O[C@H](C)[C@@H](O)[C@@H](OC)[C@H]1OC | 0.5 (≈ 0.648 µM) | 1 (≈ 1.3 µM) | 4 (≈ 5.18 µM) | 1 (≈ 1.3 µM) | 1 (≈ 1.3 µM) | 1 (≈ 1.3 µM) | 1 (≈ 1.3 µM) | 128 (≈ 166 µM) | > 128 | 1 (≈ 1.3 µM)
CC[C@H]1O/C(O)=C/C(=O)[C@H](C)[C@@H](OC2OC(C)C(O)C(N(C)C)C2O)[C@@H](C/C=C/C(=O)OC)C[C@@H](C)C(=O)/C=C/C(C)=C/[C@@H]1COC1OC(C)C(O)C(OC)C1OC (some centres undefined) | 4 (≈ 4.84 µM) | 2 (≈ 2.42 µM) | 128 (≈ 155 µM) | 4 (≈ 4.84 µM) | 2 (≈ 2.42 µM) | 4 (≈ 4.84 µM) | 32 (≈ 38.7 µM) | > 128 | > 128 | 2 (≈ 2.42 µM)
CC[C@H]1OC(=O)C[C@@H](O)[C@H](C)[C@@H](OC2OC(C)C(O)C(N(C)C)C2O)[C@@H](CC=O)C[C@@H](C)C(=O)CCC(C)C[C@@H]1COC1OC(C)C(O)C(OC)C1OC (some centres undefined) | 1 (≈ 1.29 µM) | 2 (≈ 2.58 µM) | 64 (≈ 82.5 µM) | 1 (≈ 1.29 µM) | 2 (≈ 2.58 µM) | 32 (≈ 41.2 µM) | 2 (≈ 2.58 µM) | 128 (≈ 165 µM) | 128 (≈ 165 µM) | 1 (≈ 1.29 µM)
CC[C@H]1OC(=O)/C=C\[C@H](C)[C@@H](OC2OC(C)C(O)C(N(C)C)C2O)[C@@H](CC=O)C[C@@H](C)C(=O)/C=C/C(C)=C/[C@@H]1COC1OC(C)C(O)C(OC)C1OC (some centres undefined) | 1 (≈ 1.33 µM) | 1 (≈ 1.33 µM) | 4 (≈ 5.31 µM) | 2 (≈ 2.65 µM) | 4 (≈ 5.31 µM) | 8 (≈ 10.6 µM) | 2 (≈ 2.65 µM) | > 128 | > 128 | 0.5 (≈ 0.663 µM)
CC[C@H]1OC(=O)C[C@H](O)[C@H](C)[C@@H](OC2OC(C)C(O)C(N(C)C)C2O)[C@@H](C/C=C/C(=O)OC)C[C@@H](C)C(=O)/C=C/C(C)=C/[C@@H]1COC1OC(C)C(O)C(OC)C1OC (some centres undefined) | – | – | – | – | – | – | – | > 128 | > 128 | –
CC[C@H]1OC(=O)C[C@@H](O)[C@H](C)[C@@H](OC2OC(C)C(O)C(=O)C2O)[C@@H](CC=O)C[C@@H](C)C(=O)/C=C/C(C)=C/[C@@H]1COC1OC(C)C(O)C(OC)C1OC (some centres undefined) | – | – | – | – | – | – | – | > 128 | > 128 | –
CC[C@H]1OC(=O)C[C@@H](O)[C@H](C)[C@@H](OC2OC(C)C(O)C(N(C)C)C2O)[C@@H](C/C=C/C(=O)O)C[C@@H](C)C(=O)/C=C/C(C)=C/[C@@H]1COC1OC(C)C(O)C(OC)C1OC (some centres undefined) | 128 (≈ 157 µM) | > 128 | 128 (≈ 157 µM) | > 128 | > 128 | > 128 | > 128 | > 128 | > 128 | > 128
CC[C@H]1O/C(O)=C/C(=O)[C@H](C)[C@@H](OC2OC(C)C(O)C(N(C)C)C2O)[C@@H](CC=O)C[C@@H](C)C(=O)CCC(C)C[C@@H]1COC1OC(C)C(O)C(OC)C1OC (some centres undefined) | 1 (≈ 1.29 µM) | 8 (≈ 10.3 µM) | > 128 | 8 (≈ 10.3 µM) | 16 (≈ 20.7 µM) | > 128 | 64 (≈ 82.7 µM) | > 128 | > 128 | 8 (≈ 10.3 µM)
CC[C@H]1O/C(O)=C/C(=O)[C@H](C)[C@@H](OC2OC(C)C(O)C(N(C)C)C2O)[C@@H](CC=O)C[C@@H](C)C(=O)/C=C/C(C)=C/[C@@H]1COC1OC(C)C(O)C(OC)C1OC (some centres undefined) | 4 (≈ 5.2 µM) | 32 (≈ 41.6 µM) | > 128 | 32 (≈ 41.6 µM) | 16 (≈ 20.8 µM) | 8 (≈ 10.4 µM) | 8 (≈ 10.4 µM) | > 128 | > 128 | 8 (≈ 10.4 µM)
CCOC(=O)/C=C/C[C@H]1C[C@@H](C)C(=O)/C=C/C(C)=C/[C@H](COC2OC(C)C(O)C(OC)C2OC)[C@@H](CC)OC(=O)C[C@@H](OC(=O)Cc2ccc([N+](=O)[O-])cc2)[C@H](C)[C@H]1OC1OC(C)C(O)C(N(C)C)C1O (some centres undefined) | 0.5 (≈ 0.497 µM) | 0.5 (≈ 0.497 µM) | 8 (≈ 7.96 µM) | 2 (≈ 1.99 µM) | 0.25 (≈ 0.249 µM) | 2 (≈ 1.99 µM) | 4 (≈ 3.98 µM) | > 128 | > 128 | < 0.25
CC[C@H]1OC(=O)C[C@@H](O)[C@H](C)[C@@H](OC2OC(C)C(OC3CC(C)(O)C(O)C(C)O3)C(N(C)C)C2O)[C@@H](CC=O)C[C@@H](C)C(=O)CCC(C)C[C@@H]1COC1OC(C)C(O)C(OC)C1OC (some centres undefined) | 1 (≈ 1.09 µM) | 2 (≈ 2.17 µM) | 64 (≈ 69.6 µM) | 64 (≈ 69.6 µM) | 4 (≈ 4.35 µM) | 16 (≈ 17.4 µM) | 8 (≈ 8.69 µM) | 64 (≈ 69.6 µM) | 64 (≈ 69.6 µM) | 2 (≈ 2.17 µM)
CC[C@H]1OC(=O)C[C@@H](O)[C@H](C)[C@@H](O[C@@H]2O[C@H](C)[C@@H](O[C@H]3C[C@@](C)(O)[C@@H](O)[C@H](C)O3)[C@H](N(C)C)[C@H]2O)[C@@H](CC=O)C[C@@H](C)C(=O)/C=C/C(C)=C/[C@@H]1CO[C@@H]1O[C@H](C)[C@@H](O)[C@@H](OC)[C@H]1OC [TYLOSIN] | 0.5 (≈ 0.546 µM) | 1 (≈ 1.09 µM) | 8 (≈ 8.73 µM) | 1 (≈ 1.09 µM) | 0.5 (≈ 0.546 µM) | 1 (≈ 1.09 µM) | 0.5 (≈ 0.546 µM) | 64 (≈ 69.9 µM) | > 128 | 1 (≈ 1.09 µM)
